CRFR2-BP ag = agonists of CRF-BP/CRF-R2 complex, primary screen, cell-based, HEK293, calcium dye fluorescence, uHTS; CRF-binding protein / CRF receptor 2 complex (human); calcium dye fluorescence (FLIPR); percent of saturating CRF peptide response; activation, % at 13.2 µM; hit rate 0.46% among 350,000;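 active = activation of at least 50%, plus an integration ratio under a set limit after plate pattern correction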;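 also: plate controls were neutral control wells without compound for no effect and CRF at EC100 for full effect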
CRFR2-BP antag = antagonists of CRF-BP/CRF-R2 complex, primary screen, cell-based, HEK293, calcium dye fluorescence, uHTS; CRF-induced calcium fluorescence; inhibition, % at 11.8 µM; hit rate 0.59% among 350,000; AID 588475, 2011;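 active = inhibition of the ligand-induced calcium signal above about 50% at the single tested concentration, limit read from the data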
DDE Tn7 FP inh = inhibitors of Tn7 peptide binding to fibrin DD(E), primary screen, biochemical, fluorescence polarization, human fibrin, Tn7 probe; inhibition, % at 8.3 µM; Fibrinogen beta chain (Homo sapiens), P02675; AID 720508, 2013; hit rate 0.13% among 370,000; FP displacement of FITC-Tn7 peptide from fibrin DD(E); 0% = median of compound wells per plate;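 active = inhibition above the mean of compounds falling within the control limits plus 3 SD of them, cut at about 14% in these data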;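 also: 0% = plate median of compound wells and 100% = 10 µM Aha-Tn7 peptide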
Target sequence (P02675 whole entry, looked up): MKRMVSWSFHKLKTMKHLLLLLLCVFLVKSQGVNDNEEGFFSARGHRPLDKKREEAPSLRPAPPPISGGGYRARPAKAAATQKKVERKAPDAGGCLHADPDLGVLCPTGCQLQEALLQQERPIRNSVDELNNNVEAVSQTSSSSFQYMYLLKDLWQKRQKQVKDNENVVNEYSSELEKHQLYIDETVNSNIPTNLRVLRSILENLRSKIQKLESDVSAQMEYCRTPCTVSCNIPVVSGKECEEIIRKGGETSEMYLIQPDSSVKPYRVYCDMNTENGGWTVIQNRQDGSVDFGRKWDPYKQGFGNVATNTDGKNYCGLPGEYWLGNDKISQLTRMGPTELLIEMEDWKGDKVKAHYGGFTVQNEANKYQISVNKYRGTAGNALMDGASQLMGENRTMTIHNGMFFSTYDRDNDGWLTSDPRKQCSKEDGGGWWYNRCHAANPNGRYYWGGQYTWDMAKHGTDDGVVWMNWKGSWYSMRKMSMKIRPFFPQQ
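Test system – human fibrin DD(E) · Times – 10 min preincubation, 3 h with tracer, room temperature · Detection – fluorescence polarization of the labelled Tn7 tracer · Measure – percent inhibition normalized to high-control wells · Benchmarks – high control wells with 10 µM unlabelled Aha-Tn7 peptide (full inhibition) · Repeats – singlicate testing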
Tn6 DDE FP = inhibitors of Tn6 peptide binding to fibrin DD(E), primary screen, biochemical, fluorescence polarization, human fibrin, Tn6 probe; Fibrin DD(E) TRITC-Tn6 fluorescence polarization displacement; inhibition, % at 8.3 µM; Fibrinogen beta chain (Homo sapiens), P02675; hit rate 0.21% among 370,000;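 active = inhibition above a per-campaign cutoff: mean of compounds within control limits plus 3 SD, cut at about 15% in these data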;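 also: 0% = median of all compound wells on the plate and 100% = blocking peptide control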
Numbers without * were called inactive. An excerpt weighted towards active compounds, which were near 1.3% of everything screened.

`O=C(CN1CCC(NC(=O)Nc2ccc(Cl)cc2)CC1)Nc1ccc2c(c1)OCCO2` gave DDE Tn7 FP inh 2 and Tn6 DDE FP -4.
For COc1cccc(Oc2ccc(OC)cc2C(=O)O)c1 the results were CRFR2-BP ag 4, CRFR2-BP antag 74*, DDE Tn7 FP inh 9 and Tn6 DDE FP -2.
`O=c1[nH]c(C(Cl)Cl)nc2sc3c(c12)CCN(Cc1ccccc1)C3` gave CRFR2-BP ag 56*, CRFR2-BP antag 5, DDE Tn7 FP inh 1 and Tn6 DDE FP 4.
For CN1CCc2c(sc(/N=C/c3cccs3)c2C(N)=O)C1 the results were CRFR2-BP ag 60* and CRFR2-BP antag -9.
Clc1ccc(CSc2nnc(-c3cccs3)o2)cc1Cl was read as DDE Tn7 FP inh 7 and Tn6 DDE FP 1.
For CCOc1ccc(-c2nc(N)ncc2Oc2cccc(OC)c2)c(O)c1 the results were CRFR2-BP ag 0, CRFR2-BP antag 54*, DDE Tn7 FP inh 3 and Tn6 DDE FP 0.
For COCC(=O)N(C[C@H]1[C@H](c2ccccc2)[C@@H](CO)N1C(=O)NC(C)C)C(C)C the results were DDE Tn7 FP inh -4 and Tn6 DDE FP -7.
`CN(C)c1ccc(/C=C/C(=O)c2cccc(Br)c2)cc1` gave CRFR2-BP ag 278*, CRFR2-BP antag -346, DDE Tn7 FP inh -15 and Tn6 DDE FP -6.
COc1ccccc1NS(=O)(=O)c1cc(C(=O)N2CCCC2)ccc1F was read as CRFR2-BP ag -1, CRFR2-BP antag 79*, DDE Tn7 FP inh -9 and Tn6 DDE FP 0.
C#CCOCCOCCOCCNc1nc(N2CCN(C(=O)CCCCCCCCCCNC(=O)[C@H](CCCCN)n3cc(CCO)nn3)CC2)nc(N2CCN(C(=O)CCCCCCCCCCNC(=O)[C@H](CCCCN)n3cc(C[C@@H](C)CC)nn3)CC2)n1 was read as CRFR2-BP ag 146* and CRFR2-BP antag -145.
Screening O=c1[nH]n2c(=O)c3c([nH]c2c1N=Nc1cccc(Cl)c1)CCCC3 returned CRFR2-BP ag -1, CRFR2-BP antag 67*, DDE Tn7 FP inh 6 and Tn6 DDE FP -13.
COc1cc(/C=C/C(=O)c2ccccc2)cc(OC)c1OC was read as DDE Tn7 FP inh -5 and Tn6 DDE FP -2.
CC1=CN2C(=NC(=O)CC2(C)C(=O)N(CC(=O)NC2CCCC2)c2ccccc2C)C=C1 (stereo not given) was read as CRFR2-BP ag 0, CRFR2-BP antag 54*, DDE Tn7 FP inh 5 and Tn6 DDE FP -6.
For Cc1cccc(NC(=O)CSCC(=O)Nc2cc(S(=O)(=O)N3CCOCC3)ccc2OC(C)C)c1 the results were CRFR2-BP ag -1, CRFR2-BP antag -1, DDE Tn7 FP inh -5 and Tn6 DDE FP -4.
Cc1ccc(Cl)cc1N1CCN(C(=O)Cc2c(C(=O)O)[nH]c3ccc(Cl)cc23)CC1 was read as CRFR2-BP ag 6, CRFR2-BP antag 62*, DDE Tn7 FP inh 0 and Tn6 DDE FP -5.
`CC(C)(C)c1ccc(C(=O)NC(=S)NNC(=O)COc2ccccc2)cc1` gave CRFR2-BP ag 96*, CRFR2-BP antag -64, DDE Tn7 FP inh 8 and Tn6 DDE FP 0.
`Cn1cccc1C(=O)NCCc1ccccc1` gave CRFR2-BP ag 0, CRFR2-BP antag -4, DDE Tn7 FP inh 0 and Tn6 DDE FP -2.
For CC(=O)Nc1ccc(OCC[n+]2cccc(C(N)=O)c2)cc1 the results were CRFR2-BP ag 0, CRFR2-BP antag 61*, DDE Tn7 FP inh -7 and Tn6 DDE FP 10.
Cc1ccc(NC(=O)COC(=O)c2cccnc2Cl)cc1S(=O)(=O)N1CCOCC1 was read as CRFR2-BP ag -3, CRFR2-BP antag 64*, DDE Tn7 FP inh 0 and Tn6 DDE FP -6.
`COc1ccc2c(c1)N[C@@](CCNC=O)(c1[nH]c3ccccc3c1CCNC=O)C2=O` gave DDE Tn7 FP inh -2 and Tn6 DDE FP 3.
Screening COCCN(C(=O)c1ccc(-c2ccc(Cl)cc2)o1)c1c(N)n(CC(C)C)c(=O)[nH]c1=O returned CRFR2-BP ag -1, CRFR2-BP antag -5, DDE Tn7 FP inh 0 and Tn6 DDE FP -3.
CCOc1ccc(NC(=O)CSc2nnc(-c3n[nH]c4c3CCC4)n2N)cc1 was read as DDE Tn7 FP inh 2 and Tn6 DDE FP -6.
Screening O=C(NCCN1CCC(Cc2ccccc2)CC1)C1CCCN(S(=O)(=O)c2cccs2)C1 (stereo not given) returned DDE Tn7 FP inh -1 and Tn6 DDE FP 6.
CC(=O)Cc1cc(O)c2ccccc2c1OC(=O)c1ccc(Br)cc1 was read as CRFR2-BP ag -2, CRFR2-BP antag 68*, DDE Tn7 FP inh 1 and Tn6 DDE FP 14.
`NNc1nc(C(F)(F)F)nc2ccccc12` gave CRFR2-BP ag 0, CRFR2-BP antag -12, DDE Tn7 FP inh 3 and Tn6 DDE FP 6.
CCOP(=O)(OCC)c1nc(-c2ccccc2)oc1N1CCCCC1 was read as CRFR2-BP ag -2, CRFR2-BP antag 0, DDE Tn7 FP inh -1 and Tn6 DDE FP -2.
Cc1ccc(NCC(=O)N/N=C\c2ccc([N+](=O)[O-])o2)cc1 was read as CRFR2-BP ag -1, CRFR2-BP antag 11, DDE Tn7 FP inh -13 and Tn6 DDE FP 0.
For CCCn1c(=O)c(C(=O)NNC(=O)c2ccc(Cl)cc2Cl)c(O)c2ccccc21 the results were CRFR2-BP ag 70*, CRFR2-BP antag -36, DDE Tn7 FP inh 3 and Tn6 DDE FP -7.
`COc1ccccc1CN1CCN(Cc2ccco2)CC1` gave CRFR2-BP ag -1, CRFR2-BP antag 17, DDE Tn7 FP inh 3 and Tn6 DDE FP 8.
`COc1cccc(CN2C(=O)C(C)N(C(=O)c3ccccc3)c3ccccc32)c1` (stereo not given) gave CRFR2-BP ag 12, CRFR2-BP antag 116*, DDE Tn7 FP inh 2 and Tn6 DDE FP -3.
Screening Cc1ccc(OCC(=O)NNC(=S)NC(=O)c2ccc(Br)o2)c(C)c1 returned CRFR2-BP ag 51*, CRFR2-BP antag -15, DDE Tn7 FP inh 4 and Tn6 DDE FP 5.
CNS(=O)(=O)c1cccc(C(=O)NCC(c2ccco2)N(C)C)c1 (stereo not given) was read as CRFR2-BP ag 0, CRFR2-BP antag 111*, DDE Tn7 FP inh -13 and Tn6 DDE FP -3.
Screening CCn1cc(C(=O)NCCCN(CC(C)C)CC(C)C)c(=O)c2cc(S(=O)(=O)N(C)C3CCCCC3)ccc21 returned CRFR2-BP ag 76*, CRFR2-BP antag -65, DDE Tn7 FP inh -1 and Tn6 DDE FP 3.
For CN1CCc2c(sc(/N=C/c3ccco3)c2C(N)=O)C1 the results were CRFR2-BP ag 22, CRFR2-BP antag 2, DDE Tn7 FP inh -7 and Tn6 DDE FP 0.

Bioassay records from PubChem BioAssay.
